*1 amine or outer side, *2 acyl side, *3 side chain or, on linkers, in order; H or OH if unused. Where a SMILES comes first, the peptide text is derived from it. Bridges are numbered along the chain shown (N, C = ends). Roman numbers before positions name the chains, in order. Side-chain parts run from the residue outwards. [ ]: non-standard residue; d: D form. The star is where a group is joined. Argψ(CH2NH)TyrNH2 = N=C(N)NCCC[C@@H](CN[C@@H](Cc1ccc(O)cc1)C(N)=O)N*; X4 = NC(N)=NCCC[C@@H](CN([C@@H](Cc1c[nH]cn1)C(=O)[*:2])[*:1])N[*:3]; X3 = CC(C)C[C@@H](CN([C@@H](CCCNC(=N)N)C(=O)[*:2])[*:1])N[*:3]; Dip = N[C@H](C(=O)O)C(c1ccccc1)c1ccccc1; 1Nal = N[C@@H](Cc1cccc2ccccc12)C(=O)O; 3Thi = N[C@@H](Cc1ccsc1)C(=O)O
Tests used:
[1] = tested on: Rattus norvegicus; assay: Tested for in vivo antisecretory potency for inhibiting VIP-induced (30 micro g/kg/h) secretion in isolated jejunum in anesthetized rats.(95% CL); format: functional; details: read-out: ID50 (the source's name)
How it was run: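 Rats anesthetized, saphenous vein cannulated. Isolated jejunal loop instilled with 2000 μL fluid. At the end the loop is excised, measured and weighed before and after emptying. Net water flux (μL/cm/30 min) = (F-E)2000/L; negative means absorption. 6-8 animals per dose.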

[2] = molecular target: Neuropeptide Y receptor type 1 (Homo sapiens, UniProt P25929); assay: Affinity against Neuropeptide Y receptor Y1 in SK-N-MC cell line; format: cell-based
[3] = molecular target: Neuropeptide Y receptor type 2 (Rattus norvegicus, UniProt Q9ERC0); assay: Antisecretory potency, affinity for intestinal PYY of rat jejunum by using short circuit current (SCC) method.; format: tissue-based
[4] = molecular target: T1, Neuropeptide Y receptor type 2 (Homo sapiens, UniProt P49146); assay: Affinity against Neuropeptide Y receptor Y2 in SK-N-BE2 cell line
T1 sequence (P49146 whole entry): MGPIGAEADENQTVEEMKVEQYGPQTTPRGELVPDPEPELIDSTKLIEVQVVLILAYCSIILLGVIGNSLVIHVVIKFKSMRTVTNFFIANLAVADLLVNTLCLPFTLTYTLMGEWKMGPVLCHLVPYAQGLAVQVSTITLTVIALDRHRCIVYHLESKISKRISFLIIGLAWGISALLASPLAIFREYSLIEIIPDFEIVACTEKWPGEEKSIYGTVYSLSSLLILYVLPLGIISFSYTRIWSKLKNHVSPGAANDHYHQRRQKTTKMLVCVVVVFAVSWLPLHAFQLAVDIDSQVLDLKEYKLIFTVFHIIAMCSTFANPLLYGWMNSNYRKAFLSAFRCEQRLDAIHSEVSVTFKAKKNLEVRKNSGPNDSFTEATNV

Sequence of Neuropeptide Y receptor type 1 (P25929 whole entry): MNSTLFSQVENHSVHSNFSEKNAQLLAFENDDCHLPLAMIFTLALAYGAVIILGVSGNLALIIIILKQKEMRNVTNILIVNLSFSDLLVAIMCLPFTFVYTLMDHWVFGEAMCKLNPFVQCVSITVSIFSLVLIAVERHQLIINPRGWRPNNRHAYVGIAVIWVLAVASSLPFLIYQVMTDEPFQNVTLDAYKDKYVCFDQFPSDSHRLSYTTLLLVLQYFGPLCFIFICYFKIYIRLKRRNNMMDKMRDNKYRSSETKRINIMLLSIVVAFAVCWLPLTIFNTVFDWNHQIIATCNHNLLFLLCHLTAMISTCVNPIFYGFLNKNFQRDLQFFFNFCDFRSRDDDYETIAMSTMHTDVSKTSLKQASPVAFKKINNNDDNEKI
Sequence of Neuropeptide Y receptor type 2 (Rattus norvegicus, UniProt Q9ERC0) (Q9ERC0 whole entry): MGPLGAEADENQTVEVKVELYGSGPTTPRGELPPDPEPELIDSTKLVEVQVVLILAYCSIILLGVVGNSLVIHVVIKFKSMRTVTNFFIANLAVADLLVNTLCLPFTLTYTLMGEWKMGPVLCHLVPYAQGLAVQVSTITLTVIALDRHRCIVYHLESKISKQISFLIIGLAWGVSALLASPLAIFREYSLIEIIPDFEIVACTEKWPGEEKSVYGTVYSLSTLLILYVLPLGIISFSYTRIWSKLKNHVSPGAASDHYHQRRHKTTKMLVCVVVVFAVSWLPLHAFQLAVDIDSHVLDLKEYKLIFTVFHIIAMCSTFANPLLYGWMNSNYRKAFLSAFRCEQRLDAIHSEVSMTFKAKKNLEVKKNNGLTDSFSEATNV

Compound	ED50 [1] [µmol/kg]	IC50 [2] [nM]	IC50 [3] [nM]	IC50 [4] [nM]	IC50 ([2]; sk-n-mc) [nM]
CC(=O)N[C@@H](C)C(=O)N[C@@H](CO)C(=O)N[C@@H](CC(C)C)C(=O)N[C@@H](CCCN=C(N)N)C(=O)N[C@@H](Cc1c[nH]cn1)C(=O)N[C@@H](Cc1ccc(O)cc1)C(=O)N[C@@H](CC(C)C)C(=O)N[C@@H](CC(N)=O)C(=O)N[C@@H](Cc1c[nH]c2ccccc12)C(=O)N[C@H](C(=O)N[C@H](C(=O)N[C@@H](CCCN=C(N)N)C(=O)N[C@@H](CCC(N)=O)C(=O)N[C@@H](CCCN=C(N)N)CN[C@@H](Cc1ccc(O)cc1)C(N)=O)[C@@H](C)O)C(C)C	0.00019				
CCCC[C@H](NC(=O)[C@H](CO)NC(=O)[C@H](C)NC(C)=O)C(=O)N[C@@H](CCCN=C(N)N)C(=O)N[C@@H](Cc1c[nH]cn1)C(=O)N[C@@H](Cc1ccc(O)cc1)C(=O)N[C@@H](CCCC)C(=O)N[C@@H](CC(N)=O)C(=O)N[C@@H](Cc1c[nH]c2ccccc12)C(=O)N[C@@H](CCC)C(=O)N[C@H](C(=O)N[C@@H](CCCN=C(N)N)C(=O)N[C@@H](CCC(N)=O)C(=O)N[C@@H](CCCN=C(N)N)C(=O)N[C@@H](Cc1ccc(O)cc1)C(N)=O)[C@@H](C)O	1.3e-05				
CC(=O)N[C@@H](C)C(=O)N[C@@H](CO)C(=O)N[C@@H](CC(C)C)C(=O)N[C@@H](CCCN=C(N)N)C(=O)N[C@@H](Cc1c[nH]cn1)C(=O)N[C@@H](Cc1ccc(O)cc1)C(=O)N[C@@H](CC(C)C)C(=O)N[C@@H](CC(N)=O)C(=O)N[C@@H](CC(C)C)C(=O)N[C@H](C(=O)N[C@H](C(=O)N[C@@H](CCCN=C(N)N)C(=O)N[C@@H](CCC(N)=O)C(=O)N[C@@H](CCCN=C(N)N)CN[C@@H](Cc1ccc(O)cc1)C(N)=O)[C@@H](C)O)C(C)C (Ac-ASLRHYLNLVTRQ-{Argψ(CH2NH)TyrNH2})		> 10000	0.05	1.32	
CC(=O)N[C@@H](C)C(=O)N[C@@H](CO)C(=O)N[C@@H](CC(C)C)C(=O)N[C@@H](CCCNC(=N)N)C(=O)N[C@@H](Cc1cnc[nH]1)C(=O)N[C@@H](Cc1ccc(O)cc1)C(=O)N[C@@H](CC(C)C)C(=O)N[C@@H](CC(N)=O)C(=O)N[C@@H](CC(C)C)C(=O)N[C@H](C(=O)N[C@H](C(=O)N[C@@H](CCCNC(=N)N)C(=O)N[C@@H](CCC(N)=O)C(=O)N[C@@H](CCCNC(=N)N)C(=O)N[C@H](C(N)=O)C(c1ccccc1)c1ccccc1)[C@@H](C)O)C(C)C (Ac-ASLRHYLNLVTRQR[Dip]-NH2)		1250	> 100	> 10000	
CC(=O)N[C@@H](C)C(=O)N[C@@H](CO)C(=O)N[C@@H](CC(C)C)C(=O)N[C@@H](CCCNC(=N)N)C(=O)N[C@@H](Cc1cnc[nH]1)C(=O)N[C@@H](Cc1ccc(O)cc1)C(=O)N[C@@H](CC(C)C)C(=O)N[C@@H](CC(N)=O)C(=O)N[C@@H](Cc1cccc2ccccc12)C(=O)N[C@H](C(=O)N[C@H](C(=O)N[C@@H](CCCNC(=N)N)C(=O)N[C@@H](CCC(N)=O)C(=O)N[C@@H](CCCNC(=N)N)C(=O)N[C@@H](Cc1ccc(O)cc1)C(N)=O)[C@@H](C)O)C(C)C (Ac-ASLRHYLN[1Nal]VTRQRY-NH2)		159	3.54	1.09	
CC(=O)N[C@@H](C)C(=O)N[C@@H](CO)C(=O)N[C@@H](CC(C)C)C(=O)N[C@@H](CCCN=C(N)N)C(=O)N[C@@H](Cc1c[nH]cn1)C(=O)N[C@@H](Cc1cccc2ccccc12)C(=O)N[C@@H](CC(C)C)C(=O)N[C@@H](CC(N)=O)C(=O)N[C@@H](CC(C)C)C(=O)N[C@H](C(=O)N[C@H](C(=O)N[C@@H](CCCN=C(N)N)C(=O)N[C@@H](CCC(N)=O)C(=O)N[C@@H](CCCN=C(N)N)C(=O)N[C@@H](Cc1ccc(O)cc1)C(N)=O)[C@@H](C)O)C(C)C (Ac-ASLRH[1Nal]LNLVTRQRY-NH2)		88.3	6.6	7.08	
CC(=O)N[C@@H](C)C(=O)N[C@@H](CO)C(=O)N[C@@H](CC(C)C)C(=O)N[C@@H](CCCN=C(N)N)C(=O)N[C@@H](Cc1c[nH]cn1)C(=O)N[C@@H](Cc1ccsc1)C(=O)N[C@@H](CC(C)C)C(=O)N[C@@H](CC(N)=O)C(=O)N[C@@H](CC(C)C)C(=O)N[C@H](C(=O)N[C@H](C(=O)N[C@@H](CCCN=C(N)N)C(=O)N[C@@H](CCC(N)=O)C(=O)N[C@@H](CCCN=C(N)N)C(=O)N[C@@H](Cc1ccc(O)cc1)C(N)=O)[C@@H](C)O)C(C)C (Ac-ASLRH[3Thi]LNLVTRQRY-NH2)			1	2.63	257
CC(=O)N[C@@H](C)C(=O)N[C@@H](CO)C(=O)N[C@@H](CC(C)C)C(=O)N[C@@H](CCCNC(=N)N)C(=O)N[C@@H](Cc1cnc[nH]1)C(=O)N[C@H](C(=O)N[C@@H](CC(C)C)C(=O)N[C@@H](CC(N)=O)C(=O)N[C@@H](CC(C)C)C(=O)N[C@H](C(=O)N[C@H](C(=O)N[C@@H](CCCNC(=N)N)C(=O)N[C@@H](CCC(N)=O)C(=O)N[C@@H](CCCNC(=N)N)C(=O)N[C@@H](Cc1ccc(O)cc1)C(N)=O)[C@@H](C)O)C(C)C)C(c1ccccc1)c1ccccc1 (Ac-ASLRH[Dip]LNLVTRQRY-NH2)		447	16.5	10	
CC(=O)N[C@@H](C)C(=O)N[C@@H](CO)C(=O)N[C@H](CN[C@@H](CCCNC(=N)N)C(=O)N[C@@H](Cc1cnc[nH]1)C(=O)N[C@@H](Cc1ccc(O)cc1)C(=O)N[C@@H](CC(C)C)C(=O)N[C@@H](CC(N)=O)C(=O)N[C@@H](CC(C)C)C(=O)N[C@H](C(=O)N[C@H](C(=O)N[C@@H](CCCNC(=N)N)C(=O)N[C@@H](CCC(N)=O)C(=O)N[C@@H](CCCNC(=N)N)C(=O)N[C@@H](Cc1ccc(O)cc1)C(N)=O)[C@@H](C)O)C(C)C)CC(C)C (H-[X3]([Ser-Ala-Ac])HYLNLVTRQRY-NH2)		735	2.76	59	
CC(=O)N[C@@H](C)C(=O)N[C@@H](CO)C(=O)N[C@@H](CC(C)C)C(=O)N[C@@H](CCCN=C(N)N)CN[C@@H](Cc1c[nH]cn1)C(=O)N[C@@H](Cc1ccc(O)cc1)C(=O)N[C@@H](CC(C)C)C(=O)N[C@@H](CC(N)=O)C(=O)N[C@@H](CC(C)C)C(=O)N[C@H](C(=O)N[C@H](C(=O)N[C@@H](CCCN=C(N)N)C(=O)N[C@@H](CCC(N)=O)C(=O)N[C@@H](CCCN=C(N)N)C(=O)N[C@@H](Cc1ccc(O)cc1)C(N)=O)[C@@H](C)O)C(C)C (H-[X4]([Leu-Ser-Ala-Ac])YLNLVTRQRY-NH2)		> 1000	4.22	41	
CC(=O)N[C@@H](C)C(=O)N[C@@H](CO)C(=O)N[C@@H](CSSC[C@H](NC(=O)[C@H](CO)NC(=O)[C@H](C)NC(C)=O)C(=O)N[C@@H](CCCNC(=N)N)C(=O)N[C@@H](Cc1cnc[nH]1)C(=O)N[C@@H](Cc1ccc(O)cc1)C(=O)N[C@@H](CC(C)C)C(=O)N[C@@H](CC(N)=O)C(=O)N[C@@H](CC(C)C)C(=O)N[C@H](C(=O)N[C@H](C(=O)N[C@@H](CCCNC(=N)N)C(=O)N[C@@H](CCC(N)=O)C(=O)N[C@@H](CCCNC(=N)N)C(=O)N[C@@H](Cc1ccc(O)cc1)C(N)=O)[C@@H](C)O)C(C)C)C(=O)N[C@@H](CCCNC(=N)N)C(=O)N[C@@H](Cc1cnc[nH]1)C(=O)N[C@@H](Cc1ccc(O)cc1)C(=O)N[C@@H](CC(C)C)C(=O)N[C@@H](CC(N)=O)C(=O)N[C@@H](CC(C)C)C(=O)N[C@H](C(=O)N[C@H](C(=O)N[C@@H](CCCNC(=N)N)C(=O)N[C@@H](CCC(N)=O)C(=O)N[C@@H](CCCNC(=N)N)C(=O)N[C@@H](Cc1ccc(O)cc1)C(N)=O)[C@@H](C)O)C(C)C (I: Ac-ASCRHYLNLVTRQRY-NH2 / II: Ac-ASCRHYLNLVTRQRY-NH2; disulfide I:3-II:3) [listing 1 of 2 here]		110	0.63	0.39	
CC(=O)N[C@@H](C)C(=O)N[C@@H](CO)C(=O)N[C@@H](CSSC[C@H](NC(=O)[C@H](CO)NC(=O)[C@H](C)NC(C)=O)C(=O)N[C@@H](CCCNC(=N)N)C(=O)N[C@@H](Cc1cnc[nH]1)C(=O)N[C@@H](Cc1ccc(O)cc1)C(=O)N[C@@H](CC(C)C)C(=O)N[C@@H](CC(N)=O)C(=O)N[C@@H](CC(C)C)C(=O)N[C@H](C(=O)N[C@H](C(=O)N[C@@H](CCCNC(=N)N)C(=O)N[C@@H](CCC(N)=O)C(=O)N[C@@H](CCCNC(=N)N)C(=O)N[C@@H](Cc1ccc(O)cc1)C(N)=O)[C@@H](C)O)C(C)C)C(=O)N[C@@H](CCCNC(=N)N)C(=O)N[C@@H](Cc1cnc[nH]1)C(=O)N[C@@H](Cc1ccc(O)cc1)C(=O)N[C@@H](CC(C)C)C(=O)N[C@@H](CC(N)=O)C(=O)N[C@@H](CC(C)C)C(=O)N[C@H](C(=O)N[C@H](C(=O)N[C@@H](CCCNC(=N)N)C(=O)N[C@@H](CCC(N)=O)C(=O)N[C@@H](CCCNC(=N)N)C(=O)N[C@@H](Cc1ccc(O)cc1)C(N)=O)[C@@H](C)O)C(C)C (I: Ac-ASCRHYLNLVTRQRY-NH2 / II: Ac-ASCRHYLNLVTRQRY-NH2; disulfide I:3-II:3) [listing 2 of 2 here]	0.000365				
Ac-ASLRAFLNLVTRQRY-NH2		674	5.3	3.84	
Ac-ASLRHFLNLVTRQRF-NH2		> 10000	14.1	1.16	
Ac-ASLRHFLNLVTRQRY-NH2		764	2.3	1.83	
Ac-ASLRHYWNWVTRQRY-NH2		233	1.07	3.17	
Ac-YSLRHFLNLVTRQRY-NH2		48.9	3.4	2.68	

Source: ChEMBL document CHEMBL1133640, “Structure-activity studies including a Psi(CH(2)-NH) scan of peptide YY (PYY) active site, PYY(22-36), for interaction with rat intestinal PYY receptors: development of analogues with potent in vivo activity in the intestine” (J Med Chem, 2000)
